Assay [1] has as its target T1, Adenosine receptor A1 (Rattus norvegicus, UniProt P25099).
T1 sequence (P25099 whole entry): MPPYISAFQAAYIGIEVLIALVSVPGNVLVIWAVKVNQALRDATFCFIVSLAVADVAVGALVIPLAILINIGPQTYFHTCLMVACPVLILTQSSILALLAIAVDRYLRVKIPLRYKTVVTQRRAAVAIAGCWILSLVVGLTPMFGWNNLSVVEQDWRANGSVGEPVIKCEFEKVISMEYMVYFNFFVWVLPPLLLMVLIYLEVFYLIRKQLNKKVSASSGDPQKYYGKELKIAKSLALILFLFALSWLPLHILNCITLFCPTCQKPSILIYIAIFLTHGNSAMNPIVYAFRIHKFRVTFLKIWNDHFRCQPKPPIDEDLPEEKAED
The assay is described as follows: Binding affinity against adenosine A1 receptor in rat cortex by the displacement of [3H]cyclohexyladenosine (CHA). Type of assay: tissue-based. On the technique in general: Displacement assays read how much labelled ligand stays bound in the presence of the test substance.

Assay [2] addresses T2, Adenosine A2 receptor (Rattus norvegicus, UniProt P29276+P30543). The assay is described as follows: Binding affinity against adenosine A2 receptor in rat striatum by the displacement of [3H]N-ethyladenosine-5''-uronamide(NECA). Type of assay: tissue-based.
The target in assay [3] is T2, Adenosine A2 receptor. The assay is described as follows: Binding affinity against Adenosine A2 receptor in rat striatum by displacement of [3H]N-ethyladenosine-5''-uronamide(NECA). Type of assay: tissue-based. The essentials: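 Male Sprague-Dawley rat striatal membranes, 5 mg tissue, in 50 mM Tris-HCl pH 7.7 with 10 mM MgCl2, 0.1 unit/mL ADA and 50 nM CPA to block A1 sites. 4 nM [3H]NECA, 12 xanthine concentrations, triplicates, 1 h at room temperature; nonspecific with 100 μM CPA; filtration counting. IC50 by log-logit, Ki by Cheng-Prusoff (Kd 4 nM).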

Assay [4] addresses Adenosine receptors; A1 & A2 (Rattus norvegicus) (UniProt P29276+P25099+P30543). The assay is described as follows: Ratio of binding affinities for adenosine A2 and A1 receptors. Type of assay: protein assay.
The target of assay [5] is T1, Adenosine receptor A1. The assay is described as follows: Binding affinity against Adenosine A1 receptor in rat cortex by displacement of [3H]cyclohexyladenosine (CHA). Put shortly:
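Male Sprague-Dawley rat cerebral cortex membranes, homogenized in 50 mM Tris-HCl pH 7.4, pretreated 30 min at 37 °C with ADA (2 IU/mL), 7.5 mg tissue per tube. 1.0 nM [3H]CHA, 12 xanthine concentrations, triplicates, 2 h at 25 °C; nonspecific with 10 μM 2-chloroadenosine; filtration, scintillation counting.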

The values that follow come from ChEMBL document CHEMBL1125829, “1,3,8-trisubstituted xanthines. Effects of substitution pattern upon adenosine receptor A1/A2 affinity” (J Med Chem, 1991).

Turning to `CCCn1c(=O)c2nc(/C=C/c3ccccc3)[nH]c2n(C)c1=O`, the Ki at Adenosine receptor A1 [1] is 49.6 nM; on Adenosine A2 receptor [2], 58 nM.
Taken in the same sequence, the figures for `CCCn1c(=O)c2nc(-c3ccc(C#N)cc3)[nH]c2n(CCC)c1=O` were 4.48 nM and 189 nM.
The like results for `CCCn1c(=O)n(C)c(=O)c2[nH]c(-c3ccncc3)nc21` were, in that order, 21.8 nM and 476 nM.
As for `CCCn1c(=O)c2nc(-c3cccnc3)[nH]c2n(C)c1=O`, on Adenosine A2 receptor [3], the Ki amounted to 3100 nM. Besides, the Ratio in assay [4] came to 44.
`CCCn1c(=O)c2nc(C3CCCCC3)[nH]c2n(C)c1=O`: the Ki at Adenosine receptor A1 [1] was determined as 5.02 nM; on Adenosine A2 receptor [2] it was 995 nM.
Consider `CCCn1c(=O)c2nc(-c3ccc(O)cc3)[nH]c2n(CCC)c1=O`, for which, on Adenosine receptor A1 [1], the affinity corresponds to a Ki of 0.63 nM.
In the case of `CCCn1c(=O)c2nc(-c3ccccc3)[nH]c2n(C)c1=O`, at Adenosine A2 receptor [2], the inhibition constant Ki worked out at 553 nM.
As for `CCCn1c(=O)c2nc(-c3ccncc3)[nH]c2n(CCC)c1=O`, the Ki was determined as 3.23 nM at Adenosine receptor A1 [1] and 136 nM on Adenosine A2 receptor [2].
Regarding `CCCn1c(=O)c2nc(-c3cccnc3)[nH]c2n(CCC)c1=O`, the Ki at Adenosine A2 receptor [3] amounted to 347 nM; on Adenosine receptor A1 [5], 11.6 nM. Further, the Ratio in assay [4] worked out at 30.
As to `CCCn1c(=O)c2nc(-c3cccs3)[nH]c2n(C)c1=O`, the Ki on Adenosine A2 receptor [3] is 719 nM; on Adenosine receptor A1 [5], 9.68 nM. For the same compound, the Ratio in assay [4] was 74.
On to `CCCn1c(=O)c2nc(-c3ccc(C#N)cc3)[nH]c2n(C)c1=O`, for which the Ki at Adenosine receptor A1 [1] is 5.95 nM; at Adenosine A2 receptor [2], 446 nM.
Taken in the same sequence, the figures for `CCCn1c(=O)c2nc(CCc3ccccc3)[nH]c2n(CCC)c1=O` were 57.8 nM and 593 nM.
For `CCCn1c(=O)n(C)c(=O)c2[nH]c(C3CCCCC3)nc21`, the Ki is 1.81 nM at Adenosine receptor A1 [1] and 403 nM at Adenosine A2 receptor [2].
Compound `Cn1c(=O)c2nc(-c3ccccc3)[nH]c2n(C)c1=O` [8-PHENYL THEOPHYLLINE] displayed a Ki on Adenosine A2 receptor [2] of 644 nM.
On to `CCCn1c(=O)c2nc(C3CCCC3)[nH]c2n(C)c1=O`, for which the values for the Ki on Adenosine receptor A1 [1] and at Adenosine A2 receptor [2] were 1.06 nM and 1010 nM, respectively.
For `CCCn1c(=O)c2nc(-c3cccs3)[nH]c2n(CCC)c1=O`, on Adenosine A2 receptor [3], the Ki is on record as 173 nM. Further, the Ratio in assay [4] came to 54.
On to `CCCn1c(=O)c2nc(-c3ccncc3)[nH]c2n(C)c1=O`, for which the Ki on Adenosine receptor A1 [1] worked out at 27.6 nM; at Adenosine A2 receptor [2] it was 3760 nM.
Taken in the same sequence, the figures for `CCCn1c(=O)c2nc(-c3ccsc3)[nH]c2n(CCC)c1=O` were 2.04 nM and 39.4 nM.
As to `CCCn1c(=O)n(C)c(=O)c2[nH]c(-c3cccnc3)nc21`, the Ki amounted to 1200 nM on Adenosine A2 receptor [3] and 72.8 nM at Adenosine receptor A1 [5]. Moreover, the Ratio in assay [4] stood at 16.
The compound `CCCn1c(=O)c2[nH]c(-c3cccnc3)nc2n(C)c1=O` yielded a Ki on Adenosine receptor A1 [5] of 70.2 nM.
For the compound `CCCn1c(=O)n(C)c(=O)c2[nH]c(-c3cccs3)nc21`, the inhibition constant Ki worked out at 8.93 nM at Adenosine receptor A1 [1] and 329 nM on Adenosine A2 receptor [2].
`CCCn1c(=O)n(C)c(=O)c2[nH]c(-c3ccc(O)cc3)nc21`: the Ki came to 2.54 nM on Adenosine receptor A1 [1] and 81.5 nM at Adenosine A2 receptor [2].
On Adenosine A2 receptor [2], `CCCn1c(=O)n(C)c(=O)c2[nH]c(/C=C/c3ccccc3)nc21` yielded a Ki of 46.5 nM.
Consider `CCCn1c(=O)c2nc(CCc3ccccc3)[nH]c2n(C)c1=O`, for which the Ki came to 275 nM on Adenosine receptor A1 [1] and 1440 nM on Adenosine A2 receptor [2].
Take `CCCn1c(=O)c2nc(-c3ccsc3)[nH]c2n(C)c1=O`: the Ki on Adenosine A2 receptor [3] came out at 315 nM; on Adenosine receptor A1 [5], 6.4 nM. Besides, the Ratio in assay [4] turned out to be 49.
Turning to `CCCn1c(=O)c2nc(/C=C/c3ccccc3)[nH]c2n(CCC)c1=O`, the Ki on Adenosine A2 receptor [2] is on record as 85.1 nM.
Turning to `CCCn1c(=O)c2[nH]c(-c3cccs3)nc2n(CCC)c1=O`, the Ki at Adenosine receptor A1 [5] came out at 3.2 nM.
As to `CCCn1c(=O)n(C)c(=O)c2[nH]c(-c3ccccc3)nc21`, at Adenosine A2 receptor [2], the Ki was determined as 93.3 nM.
As to `CCCn1c(=O)n(C)c(=O)c2[nH]c(C3CCCC3)nc21`, the Ki is 0.85 nM at Adenosine receptor A1 [1] and 247 nM at Adenosine A2 receptor [2].
`CCCn1c(=O)n(C)c(=O)c2[nH]c(-c3ccsc3)nc21`: the Ki at Adenosine A2 receptor [3] worked out at 70.3 nM; at Adenosine receptor A1 [5], 4.68 nM. In addition, the Ratio in assay [4] was 15.
With `CCCn1c(=O)n(C)c(=O)c2[nH]c(CCc3ccccc3)nc21`, the Ki came to 259 nM at Adenosine receptor A1 [1] and 1050 nM at Adenosine A2 receptor [2].
Taken in the same sequence, the figures for `CCCn1c(=O)n(C)c(=O)c2[nH]c(-c3ccc(C#N)cc3)nc21` were 13.9 nM and 254 nM.
With `CCCn1c(=O)c2nc(-c3ccc(O)cc3)[nH]c2n(C)c1=O`, the results for the Ki on Adenosine receptor A1 [1] and at Adenosine A2 receptor [2] were 1.28 nM and 263 nM, respectively.

A word on the Ki: it is a dissociation constant, usually derived from enzyme kinetics or from competition with a known ligand. Higher therefore signals weaker binding.
